According to ChEMBL document CHEMBL1142071, “Coproduction of novel 16S rRNA methylase RmtD and metallo-beta-lactamase SPM-1 in a panresistant Pseudomonas aeruginosa isolate from Brazil” (2007):
In brackets after ≈: the same amount, converted by molar mass.

Columns and labels:
Format in all cases: functional
Pseudomonas aeruginosa = assay: Antimicrobial activity against Pseudomonas aeruginosa PA0905
Procedure, shortened: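 The clinical urine isolate was collected in 2005 in Sorocaba, Brazil. Aminoglycoside MICs were determined by CLSI agar dilution, with E. coli ATCC 25922 as the control strain. β-Lactam, ciprofloxacin and colistin MICs were determined by Etest.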

Escherichia coli [1] = assay: Antimicrobial activity against Escherichia coli XL1-Blue pPA95S29
Procedure, shortened: (§1)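 Aminoglycoside MICs were determined by CLSI agar dilution, with E. coli ATCC 25922 as the control strain. The host was E. coli XL1-Blue carrying pBluescript II SK(+), either as vector alone or as a ligated Sau3AI partial digest of the cloned resistance plasmid. Transformants were selected on LB agar with 50 μg/ml ampicillin plus 10 μg/ml amikacin.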

Escherichia coli [2] = assay: Antimicrobial activity against Escherichia coli XL1-Blue [pBluescript 2 SK(+); procedure, shortened: as §1

Compound | MIC (Pseudomonas aeruginosa) [µg/mL] | MIC (Escherichia coli [1]) [µg/mL] | MIC (Escherichia coli [2]) [µg/mL]
NCC[C@H](O)C(=O)N[C@@H]1C[C@H](N)[C@@H](O[C@H]2O[C@H](CN)[C@@H](O)[C@H](O)[C@H]2O)[C@H](O)[C@H]1O[C@H]1O[C@H](CO)[C@@H](O)[C@H](N)[C@H]1O [AMIKACIN] | > 256 | > 256 | 0.5 (≈ 0.854 µM)
CN[C@@H]1[C@@H](O[C@H]2O[C@H](CO)[C@@H](N)[C@H](O)[C@H]2O)OC2C[C@@H](N)[C@@H](O[C@H]3[C@H](O)[C@@H](O)[C@H](N)C[C@@H]3N)OC2[C@@H]1O (some centres undefined) [APRAMYCIN] | 32 (≈ 59.3 µM) | 2 (≈ 3.71 µM) | 2 (≈ 3.71 µM)
NCC[C@H](O)C(=O)N[C@@H]1C[C@H](N)[C@@H](O[C@H]2O[C@H](CN)CC[C@H]2N)[C@H](O)[C@H]1O[C@H]1O[C@H](CO)[C@@H](O)[C@H](N)[C@H]1O [ARBEKACIN] | > 256 | > 256 | 0.25 (≈ 0.452 µM)
C[C@H]1[C@H](NC(=O)/C(=N\OC(C)(C)C(=O)O)c2csc(N)n2)C(=O)N1S(=O)(=O)O [AZTREONAM] | 8 (≈ 18.4 µM) | – | –
CO/N=C(\C(=O)N[C@@H]1C(=O)N2C(C(=O)[O-])=C(C[N+]3(C)CCCC3)CS[C@H]12)c1csc(N)n1 [CEFEPIME] | > 256 | – | –
CC(C)(O/N=C(\C(=O)N[C@@H]1C(=O)N2C(C(=O)[O-])=C(C[n+]3ccccc3)CS[C@H]12)c1csc(N)n1)C(=O)O [CEFTAZIDIME] | > 256 | – | –
O=C(O)c1cn(C2CC2)c2cc(N3CCNCC3)c(F)cc2c1=O [CIPROFLOXACIN] | > 32 | – | –
NC[C@@H]1O[C@H](O[C@H]2[C@@H](O)[C@H](O[C@@H]3[C@@H](O)[C@H](N)C[C@H](N)[C@H]3O[C@H]3O[C@H](CN)[C@@H](O)[C@H](O)[C@H]3N)O[C@@H]2CO)[C@H](N)[C@@H](O)[C@@H]1O [FRAMYCETIN] | 64 (≈ 104 µM) | 0.12 (≈ 0.195 µM) | 0.12 (≈ 0.195 µM)
C[C@@H](O)[C@H]1C(=O)N2C(C(=O)O)=C(SCCNC=N)C[C@H]12 [IMIPENEM ANHYDROUS] | > 32 | – | –
C[C@@H](O)[C@H]1C(=O)N2C(C(=O)O)=C(S[C@@H]3CN[C@H](C(=O)N(C)C)C3)[C@H](C)[C@H]12 [MEROPENEM] | > 32 | – | –
CN[C@@H]1[C@H](O[C@H]2[C@H](O[C@H]3[C@H](O)[C@@H](O)[C@H](N=C(N)N)[C@@H](O)[C@@H]3N=C(N)N)O[C@@H](C)[C@]2(O)C=O)O[C@@H](CO)[C@H](O)[C@H]1O [STREPTOMYCIN] | 128 (≈ 220 µM) | 1 (≈ 1.72 µM) | 0.5 (≈ 0.86 µM)
NC[C@H]1O[C@H](O[C@H]2[C@H](O)[C@@H](O[C@H]3O[C@H](CO)[C@@H](O)[C@H](N)[C@H]3O)[C@H](N)C[C@@H]2N)[C@H](N)C[C@@H]1O [TOBRAMYCIN] | 256 (≈ 548 µM) | 64 (≈ 137 µM) | 0.06 (≈ 0.128 µM)
